# Laboratory results from ChEMBL document CHEMBL1155849, “Cadinane sesquiterpenes from the leaves of Eupatorium adenophorum” (J Nat Prod, 2008).
# pIC50: −log10 of the molar value.
# Legend:
# Type in all cases: functional, cell-based
# HCT-8 = test: Cytotoxicity against human HCT8 cells by MTT assay
# Summary of the method: (§1)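 Cell proliferation was read out by MTT. The lines were HCT-8 (colon), Bel-7402 (hepatoma) and A2780 (ovarian), all of human origin. Values are reported as IC50.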
# Bel-7402 = test: Cytotoxicity against human Bel7402 cells by MTT assay; summary of the method: as §1
# A2780 = test: Cytotoxicity against human A2780 cells by MTT assay; summary of the method: as §1
Compound,pIC50 (HCT-8),pIC50 (Bel-7402),pIC50 (A2780)
CC1=C[C@H]2[C@@H](CC1)[C@H](C)C[C@H](O)[C@@]2(O)C(C)C,5.70,5.77,5.77
CC1=C[C@@H]2C3=C(C)COO[C@@]3(O)C[C@@H](C)[C@@H]2CC1=O,< 5.30,< 5.30,< 5.30
CC1=C[C@@H]2C3=C(C)C(=O)O[C@H]3C[C@@H](C)[C@@H]2CC1=O,< 5.30,< 5.30,< 5.30
CC1=C[C@@H]2C3=C(C)C(=O)O[C@]3([C@@]34C[C@@H](C)[C@@H]5CC(=O)C(C)=C[C@@H]5C3=C(C)C(=O)O4)C[C@@H](C)[C@@H]2CC1=O,< 5.30,< 5.30,< 5.30
